Source: ChEMBL document CHEMBL1123914, “6-Methylergoline-8-carboxylic acid esters as serotonin antagonists: N1-substituent effects on 5HT2 receptor affinity” (J Med Chem, 1987)

target: T1, Serotonin 2 (5-HT2) receptor (Rattus norvegicus) (UniProt P30994+P08909+P14842); assay: Affinity towards 5-hydroxytryptamine 2 receptor by measuring its ability to antagonize serotonin-induced contractions in the rat jugular vein.
How it was run: (§1)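 Rat external jugular vein rings, cannulated and mounted between two L-shaped needles on a force transducer in Krebs bicarbonate buffer. Tissues equilibrated 1–2 h. After control cumulative serotonin contraction curves, vessels were incubated with antagonist for 1 h and the serotonin curves repeated. K_B = [B]/(dose ratio − 1), where dose ratio is agonist ED50 with antagonist over control ED50. Reported as −log K_B.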

T1 sequence (P08909 whole entry, looked up): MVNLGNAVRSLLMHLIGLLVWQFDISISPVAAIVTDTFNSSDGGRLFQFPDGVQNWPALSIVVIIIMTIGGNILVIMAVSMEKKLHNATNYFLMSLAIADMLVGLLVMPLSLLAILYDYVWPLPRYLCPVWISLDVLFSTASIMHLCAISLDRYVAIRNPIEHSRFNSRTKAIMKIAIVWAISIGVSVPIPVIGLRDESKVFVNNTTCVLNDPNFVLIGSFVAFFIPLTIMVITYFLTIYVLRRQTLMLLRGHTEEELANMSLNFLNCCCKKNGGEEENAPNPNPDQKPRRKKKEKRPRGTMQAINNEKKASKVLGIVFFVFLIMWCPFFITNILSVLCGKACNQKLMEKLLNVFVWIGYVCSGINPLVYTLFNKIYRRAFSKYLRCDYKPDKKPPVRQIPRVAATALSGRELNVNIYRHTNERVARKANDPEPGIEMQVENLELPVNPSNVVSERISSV
T1 sequence (P14842 whole entry, looked up): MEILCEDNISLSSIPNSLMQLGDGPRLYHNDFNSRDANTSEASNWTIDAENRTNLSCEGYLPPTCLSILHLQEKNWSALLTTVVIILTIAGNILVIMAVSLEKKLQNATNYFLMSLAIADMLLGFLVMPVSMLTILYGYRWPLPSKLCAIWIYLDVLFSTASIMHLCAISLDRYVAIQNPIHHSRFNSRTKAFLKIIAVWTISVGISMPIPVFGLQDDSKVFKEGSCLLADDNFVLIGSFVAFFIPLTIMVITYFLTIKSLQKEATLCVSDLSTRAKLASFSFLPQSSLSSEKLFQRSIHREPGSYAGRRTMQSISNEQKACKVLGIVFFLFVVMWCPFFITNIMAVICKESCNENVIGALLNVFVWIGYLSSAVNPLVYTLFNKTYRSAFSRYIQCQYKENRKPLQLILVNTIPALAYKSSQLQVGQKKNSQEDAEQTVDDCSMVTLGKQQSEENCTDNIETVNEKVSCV
T1 sequence (P30994 whole entry, looked up): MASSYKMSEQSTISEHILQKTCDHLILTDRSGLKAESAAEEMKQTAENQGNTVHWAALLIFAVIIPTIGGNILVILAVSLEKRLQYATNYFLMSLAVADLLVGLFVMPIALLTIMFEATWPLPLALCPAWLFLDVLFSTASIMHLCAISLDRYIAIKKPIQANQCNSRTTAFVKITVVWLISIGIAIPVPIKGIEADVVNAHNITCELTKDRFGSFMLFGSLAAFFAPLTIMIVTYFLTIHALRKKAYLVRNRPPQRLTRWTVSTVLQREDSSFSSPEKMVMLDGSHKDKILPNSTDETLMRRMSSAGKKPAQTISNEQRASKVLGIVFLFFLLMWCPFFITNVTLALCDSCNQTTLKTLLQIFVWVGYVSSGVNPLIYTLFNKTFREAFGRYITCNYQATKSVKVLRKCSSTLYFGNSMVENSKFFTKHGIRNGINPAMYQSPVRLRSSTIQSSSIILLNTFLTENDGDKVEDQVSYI

SMILES | -Log KB
CN1CC(C(=O)OCCO)CC2c3cccc4c3c(cn4C)CC21 (stereo not given) | 8.63
CCc1c(C)n(C(C)C)c2ccc(N(C)C)cc12 | 7.28
COC(=O)C1CC2c3cccc4c3c(cn4Cc3ccccc3)CC2N(C)C1 (stereo not given) | 7.64
CCc1c(C)[nH]c2ccc(N(C)C)cc12 | 4.93
CN1CC(C(=O)OCCO)CC2c3cccc4[nH]cc(c34)CC21 (stereo not given) | 7.62
C=CCn1cc2c3c(cccc31)C1CC(C(=O)OCCO)CN(C)C1C2 (stereo not given) | 8.17
COC(=O)C1CC2c3cccc4[nH]cc(c34)CC2N(C)C1 (stereo not given) | 8.1
COC(=O)C1CC2c3cccc4c3c(cn4C(C)C)CC2N(C)C1 (stereo not given) | 8.29
CCCn1cc2c3c(cccc31)C1CC(C(=O)OC)CN(C)C1C2 (stereo not given) | 7.72
CCCCCCCCn1cc2c3c(cccc31)C1CC(C(=O)OC(C)C(C)O)CN(C)C1C2 (stereo not given) | < 7
C=CCn1cc2c3c(cccc31)C1CC(C(=O)OC)CN(C)C1C2 (stereo not given) | 7.89
COC(=O)C1CC2c3cccc4c3c(cn4C)CC2N(C)C1 (stereo not given) | 8.23
CC(O)C(C)OC(=O)C1CC2c3cccc4c3c(cn4C(C)C)CC2N(C)C1 (stereo not given) | 9.76
CC(O)C(C)OC(=O)C1CC2c3cccc4c3c(cn4C3CCCCCC3)CC2N(C)C1 (stereo not given) | 7.45
CC(C)Cn1cc2c3c(cccc31)C1CC(C(=O)OC(C)C(C)O)CN(C)C1C2 (stereo not given) | 7.53
CCc1c(C)n(CC)c2ccc(N(C)C)cc12 | 6.45
CC(O)C(C)OC(=O)C1CC2c3cccc4c3c(cn4C)CC2N(C)C1 (stereo not given) | 9.26
CCn1cc2c3c(cccc31)C1CC(C(=O)OC(C)C(C)O)CN(C)C1C2 (stereo not given) | 8.9
COC(=O)C1CC2c3cccc4c3c(cn4CC(C)C)CC2N(C)C1 (stereo not given) | 7.57
CN1CC(C(=O)OCCO)CC2c3cccc4c3c(cn4Cc3ccccc3)CC21 (stereo not given) | 8.12
CCCn1cc2c3c(cccc31)C1CC(C(=O)OC(C)C(C)O)CN(C)C1C2 (stereo not given) | 8.34
CCc1c(C)n(C)c2ccc(N(C)C)cc12 | 6.51
CC(O)C(C)OC(=O)C1CC2c3cccc4c3c(cn4Cc3ccccc3)CC2N(C)C1 (stereo not given) | 7.37
CC(C)n1cc2c3c(cccc31)C1CC(C(=O)OCCO)CN(C)C1C2 (stereo not given) | 9.13
CC(C)Cn1cc2c3c(cccc31)C1CC(C(=O)OCCO)CN(C)C1C2 (stereo not given) | 7.42
CCn1cc2c3c(cccc31)C1CC(C(=O)OC)CN(C)C1C2 (stereo not given) | 8.12
CC(O)C(C)OC(=O)C1CC2c3cccc4[nH]cc(c34)CC2N(C)C1 (stereo not given) | 8.42

target: T1, Serotonin 2 (5-HT2) receptor (Rattus norvegicus); assay: Affinity towards 5-hydroxytryptamine 2 receptor by measuring its ability to antagonize serotonin-induced contractions in the rat jugular vein; no appreciable 5-HT2 receptor affinity; how it was run: as §1

SMILES | -Log KB
CCC(CC)n1cc2c3c(cccc31)C1CC(C(=O)OC)CN(C)C1C2 (stereo not given) | < 7
CC(O)C(C)OC(=O)C1CC2c3cccc4c3c(cn4C3CCCC3)CC2N(C)C1 (stereo not given) | < 7
CCC(CC)n1cc2c3c(cccc31)C1CC(C(=O)OC(C)C(C)O)CN(C)C1C2 (stereo not given) | < 7
